Laboratory results: ChEMBL document CHEMBL4145605, “Evodialones A and B: Polyprenylated Acylcyclopentanone Racemates with a 3-Ethyl-1,1-diisopentyl-4-methylcyclopentane Skeleton from Evodia lepta” (2018)
≈ marks a conversion by molar mass, not a printed value.

Assays:
Type in all cases: functional
Enterobacter cloacae = assay: Antibacterial activity against Enterobacter cloacae ATCC 700323 measured after 16 hrs by turbidimetric method; settings: ATCC 700323, 16 h
Summary of the method: (§1)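 In vitro panel of four Gram-positive bacteria, three Gram-negative bacteria and six fungal strains. Activity is reported as MIC in μM. Culture and assay protocols follow an earlier method, with details in the Supporting Information.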

[1] = test system: Staphylococcus epidermidis; assay: Antibacterial activity against Staphylococcus epidermidis ATCC 12228 measured after 16 hrs by turbidimetric method; settings: ATCC 12228, 16 h; summary of the method: as §1
Enterococcus faecalis = assay: Antibacterial activity against Enterococcus faecalis ATCC 29212 measured after 16 hrs by turbidimetric method; settings: ATCC 29212, 16 h; summary of the method: as §1
Staphylococcus aureus = assay: Antibacterial activity against Staphylococcus aureus ATCC 25923 measured after 16 hrs by turbidimetric method; settings: ATCC 25923, 16 h; summary of the method: as §1
[2] = test system: Meyerozyma guilliermondii; assay: Antifungal activity against Candida guilliermondii ATCC 6260 measured after 48 hrs by turbidimetric method; settings: ATCC 6260, 48 h; summary of the method: as §1
Nakaseomyces glabratus = assay: Antifungal activity against Candida glabrata ATCC 2001 measured after 48 hrs by turbidimetric method; settings: CBS 138, 48 h; summary of the method: as §1
Bacillus subtilis = assay: Antibacterial activity against Bacillus subtilis ATCC 21332 measured after 16 hrs by turbidimetric method; settings: ATCC 21332, 16 h; summary of the method: as §1
Candida parapsilosis = assay: Antifungal activity against Candida parapsilosis ATCC 22019 measured after 48 hrs by turbidimetric method; settings: Lodderomyces parapsilosis, ATCC 22019, 48 h; summary of the method: as §1
Klebsiella pneumoniae = assay: Antibacterial activity against Klebsiella pneumoniae ATCC 700603 measured after 16 hrs by turbidimetric method; settings: Klebsiella pneumoniae, 700603, 16 h; summary of the method: as §1
Candida albicans = assay: Antifungal activity against Candida albicans ATCC 60193 measured after 48 hrs by turbidimetric method; settings: ATCC 60193, 48 h; summary of the method: as §1
Escherichia coli = assay: Antibacterial activity against Escherichia coli ATCC 25922 measured after 16 hrs by turbidimetric method; settings: ATCC 25922, 16 h; summary of the method: as §1
Pichia kudriavzevii = assay: Antifungal activity against Candida krusei ATCC 6258 measured after 48 hrs by turbidimetric method; settings: ATCC 6258, 48 h; summary of the method: as §1
Clavispora lusitaniae = assay: Antifungal activity against Candida lusitaniae ATCC 34449 measured after 48 hrs by turbidimetric method; settings: ATCC 34449, 48 h; summary of the method: as §1

## COC(=O)[C@@]1(O)C(=O)[C@@]2(CC=C(C)C)C[C@H](O)C(C)(C)OC2=C1C(C)=O
Enterobacter cloacae
  MIC: > 200 µM
[1]
  MIC: > 200 µM
Enterococcus faecalis
  MIC: > 200 µM
Staphylococcus aureus
  MIC: > 200 µM
[2]
  MIC: 34.2 µM (≈ 12.5 µg/mL)
Nakaseomyces glabratus
  MIC: 34.2 µM (≈ 12.5 µg/mL)
Bacillus subtilis
  MIC: > 200 µM
Candida parapsilosis
  MIC: 17.1 µM (≈ 6.27 µg/mL)
Klebsiella pneumoniae
  MIC: > 200 µM
Candida albicans
  MIC: 137 µM (≈ 50.1 µg/mL)
Escherichia coli
  MIC: > 200 µM
Pichia kudriavzevii
  MIC: 137 µM (≈ 50.1 µg/mL)
Clavispora lusitaniae
  MIC: 68.3 µM (≈ 25 µg/mL)

## COC(=O)[C@@]1(O)C(=O)[C@@]2(CC=C(C)C)C[C@@H](O)C(C)(C)OC2=C1C(C)=O
Enterobacter cloacae
  MIC: > 200 µM
[1]
  MIC: > 200 µM
Enterococcus faecalis
  MIC: > 200 µM
Staphylococcus aureus
  MIC: > 200 µM
[2]
  MIC: > 200 µM
Nakaseomyces glabratus
  MIC: > 200 µM
Bacillus subtilis
  MIC: > 200 µM
Candida parapsilosis
  MIC: > 200 µM
Klebsiella pneumoniae
  MIC: > 200 µM
Candida albicans
  MIC: > 200 µM
Escherichia coli
  MIC: > 200 µM
Pichia kudriavzevii
  MIC: > 200 µM
Clavispora lusitaniae
  MIC: > 200 µM

## COC(=O)[C@]1(O)C(=O)[C@]2(CC=C(C)C)C[C@@H](O)C(C)(C)OC2=C1C(C)=O
Enterobacter cloacae
  MIC: > 200 µM
[1]
  MIC: > 200 µM
Enterococcus faecalis
  MIC: > 200 µM
Staphylococcus aureus
  MIC: > 200 µM
[2]
  MIC: 68.3 µM (≈ 25 µg/mL)
Nakaseomyces glabratus
  MIC: 34.2 µM (≈ 12.5 µg/mL)
Bacillus subtilis
  MIC: > 200 µM
Candida parapsilosis
  MIC: 17.1 µM (≈ 6.27 µg/mL)
Klebsiella pneumoniae
  MIC: > 200 µM
Candida albicans
  MIC: 137 µM (≈ 50.1 µg/mL)
Escherichia coli
  MIC: > 200 µM
Pichia kudriavzevii
  MIC: 137 µM (≈ 50.1 µg/mL)
Clavispora lusitaniae
  MIC: 68.3 µM (≈ 25 µg/mL)

## C[C@@H]1[C@H](O)[C@@H](C)/C=C/C=C/C=C/C=C/C=C/C=C/C=C/[C@H](O[C@@H]2O[C@H](C)[C@@H](O)[C@H](N)[C@@H]2O)C[C@@H]2O[C@](O)(C[C@@H](O)C[C@@H](O)[C@H](O)CC[C@@H](O)C[C@@H](O)CC(=O)O[C@H]1C)C[C@H](O)[C@H]2C(=O)O [AMPHOTERICIN B]
[2]
  MIC: < 0.5 µM
Nakaseomyces glabratus
  MIC: < 0.5 µM
Candida parapsilosis
  MIC: < 0.5 µM
Candida albicans
  MIC: < 0.5 µM
Pichia kudriavzevii
  MIC: < 0.5 µM
Clavispora lusitaniae
  MIC: 8.7 µM (≈ 8.04 µg/mL)
